Our source for the solubility and Activity values is ChEMBL document CHEMBL1156952, “Synthesis and biological evaluations of novel bendazac lysine analogues as potent anticataract agents” (Bioorg Med Chem Lett, 2010).

Data set [1] is described as follows: Aqueous solubility of the compound. The following applies: water (aqueous). The format is physicochemical.
The nature of data set [2]: Anticataract activity against FeCl3/H2O2-induced cataract in rabbit lens assessed as absence of opacificaion at 0.5 mM treated 1 hr before FeCl3/H2O2 challenge measured after 24 hrs. In kind it is functional, Oryctolagus cuniculus, Lens of camera-type eye.
Data set [3] is described as follows: Anticataract activity against FeCl3/H2O2-induced cataract in rabbit lens assessed as slight degree of opacificaion at 0.5 mM treated 1 hr before FeCl3/H2O2 challenge measured after 24 hrs. In kind it is functional, Oryctolagus cuniculus, Lens of camera-type eye.
Data set [4] in a line: Anticataract activity against FeCl3/H2O2-induced cataract in rabbit lens assessed as middle degree of opacificaion at 0.5 mM treated 1 hr before FeCl3/H2O2 challenge measured after 24 hrs. In kind it is functional, Oryctolagus cuniculus, Lens of camera-type eye.
The nature of data set [5]: Anticataract activity against FeCl3/H2O2-induced cataract in rabbit lens assessed as extensive mature nuclear opacity at 0.5 mM treated 1 hr before FeCl3/H2O2 challenge measured after 24 hrs. The format is functional, Oryctolagus cuniculus, Lens of camera-type eye.
A short description of data set [6]: Anticataract activity against FeCl3/H2O2-induced cataract in rat lens assessed as absence of opacificaion at 0.5 mM treated 1 hr before FeCl3/H2O2 challenge measured after 24 hrs. In kind it is functional, Lens of camera-type eye. In outline:
(§1)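 Isolated rat lenses were cultured in DMEM and challenged with FeCl3 (0.02%) plus H2O2 (0.5%). Compounds were added at 0.5 mM to the medium of transparent lenses, with a challenged, untreated control. Lenses were scored as the percentage at each opacification grade (−, +, ++, +++).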

Data set [7] in a line: Anticataract activity against FeCl3/H2O2-induced cataract in rat lens assessed as slight degree of opacificaion at 0.5 mM treated 1 hr before FeCl3/H2O2 challenge measured after 24 hrs. The format is functional, Lens of camera-type eye. In a few lines:
as §1

Data set [8] can be described thus: Anticataract activity against FeCl3/H2O2-induced cataract in rat lens assessed as middle degree of opacificaion at 0.5 mM treated 1 hr before FeCl3/H2O2 challenge measured after 24 hrs. In kind it is functional, Lens of camera-type eye. In a few lines: as §1
A short description of data set [9]: Anticataract activity against FeCl3/H2O2-induced cataract in rat lens assessed as extensive mature nuclear opacity at 0.5 mM treated 1 hr before FeCl3/H2O2 challenge measured after 24 hrs. The format is functional, Lens of camera-type eye. In outline: as §1
The nature of data set [10]: Anticataract activity against FeCl3/H2O2-induced cataract in rabbit lens assessed as absence of opacificaion at 10 mM treated 1 hr before FeCl3/H2O2 challenge measured after 24 hrs. In kind it is functional, Oryctolagus cuniculus, Lens of camera-type eye.
The nature of data set [11]: Anticataract activity against FeCl3/H2O2-induced cataract in rabbit lens assessed as slight degree of opacificaion at 10 mM treated 1 hr before FeCl3/H2O2 challenge measured after 24 hrs. In kind it is functional, Oryctolagus cuniculus, Lens of camera-type eye.
Data set [12] can be described thus: Anticataract activity against FeCl3/H2O2-induced cataract in rabbit lens assessed as middle degree of opacificaion at 10 mM treated 1 hr before FeCl3/H2O2 challenge measured after 24 hrs. In kind it is functional, Oryctolagus cuniculus, Lens of camera-type eye.
A short description of data set [13]: Anticataract activity against FeCl3/H2O2-induced cataract in rabbit lens assessed as extensive mature nuclear opacity at 10 mM treated 1 hr before FeCl3/H2O2 challenge measured after 24 hrs. In kind it is functional, Oryctolagus cuniculus, Lens of camera-type eye.
Data set [14] in a line: Anticataract activity against FeCl3/H2O2-induced cataract in rabbit lens assessed as absence of opacificaion at 5 mM treated 1 hr before FeCl3/H2O2 challenge measured after 24 hrs. In kind it is functional, Oryctolagus cuniculus, Lens of camera-type eye.
Data set [15] in a line: Anticataract activity against FeCl3/H2O2-induced cataract in rabbit lens assessed as slight degree of opacificaion at 5 mM treated 1 hr before FeCl3/H2O2 challenge measured after 24 hrs. In kind it is functional, Oryctolagus cuniculus, Lens of camera-type eye.
The nature of data set [16]: Anticataract activity against FeCl3/H2O2-induced cataract in rabbit lens assessed as middle degree of opacificaion at 5 mM treated 1 hr before FeCl3/H2O2 challenge measured after 24 hrs. In kind it is functional, Oryctolagus cuniculus, Lens of camera-type eye.
A short description of data set [17]: Anticataract activity against FeCl3/H2O2-induced cataract in rabbit lens assessed as extensive mature nuclear opacity at 5 mM treated 1 hr before FeCl3/H2O2 challenge measured after 24 hrs. In kind it is functional, Oryctolagus cuniculus, Lens of camera-type eye.
The nature of data set [18]: Anticataract activity against FeCl3/H2O2-induced cataract in rabbit lens assessed as absence of opacificaion at 15 mM treated 1 hr before FeCl3/H2O2 challenge measured after 24 hrs. In kind it is functional, Oryctolagus cuniculus, Lens of camera-type eye.
The nature of data set [19]: Anticataract activity against FeCl3/H2O2-induced cataract in rabbit lens assessed as slight degree of opacificaion at 15 mM treated 1 hr before FeCl3/H2O2 challenge measured after 24 hrs. The format is functional, Oryctolagus cuniculus, Lens of camera-type eye.
Data set [20] can be described thus: Anticataract activity against FeCl3/H2O2-induced cataract in rabbit lens assessed as middle degree of opacificaion at 15 mM treated 1 hr before FeCl3/H2O2 challenge measured after 24 hrs. The format is functional, Oryctolagus cuniculus, Lens of camera-type eye.
Data set [21] can be described thus: Anticataract activity against FeCl3/H2O2-induced cataract in rabbit lens assessed as extensive mature nuclear opacity at 15 mM treated 1 hr before FeCl3/H2O2 challenge measured after 24 hrs. In kind it is functional, Oryctolagus cuniculus, Lens of camera-type eye.

In data set [1], `N[C@@H](Cc1c[nH]cn1)C(=O)O.O=C(O)C(Oc1nn(Cc2ccccc2)c2ccccc12)C(=O)O` gave a solubility of 180 mg/mL. Besides, the Activity is listed as 0% in data set [2]; 65% in [3]; 35% in data set [4]; 0% in [5]; 0% in data set [6]; 85% in data set [7]. Moreover, the Activity in [8] turned out to be 15%; in data set [9], 0%; in [10], 90%; in [11], 10%; in data set [12], 0%; in data set [13] it was 0%. Moreover, the Activity is given as 30% in data set [14]; 70% in data set [15]; 0% in [16]; 0% in [17]; 100% in data set [18]; 0% in data set [19]. In addition, the Activity in data set [20] and in [21] was 0% each time.

In general, solubility refers to the concentration that dissolves in the medium under given conditions.
